Active and inactive are the calls of the source. The calls are words filed in the database; no cut-off is given here.
How the values were obtained:
[1] = target: T1, Serine--tRNA ligase (Escherichia coli (strain K12), UniProt P0A8L1); assay: Inhibition of C-terminal His10-tagged Escherichia coli B ER2560 SerRS expressed in Lemo21(DE3) using Ap4A as substrate in presence of serine by leuconostoc mesenteroides hexokinase/glucose 6-Phosphate dehydrogenase coupled UV-visible spectrophotometry
Procedure, shortened: (§1)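 Continuous coupled spectrophotometric assay of the adenylate formation step with thrombin-cleaved, gel-filtered SerRS. Buffer is 50 mM HEPES pH 7.6 with 10 mM MgCl2, 50 mM KCl, 1 mM DTT and 10% DMSO. It also holds 10 mM glucose, 0.5 mM NADP+, yeast hexokinase and L. mesenteroides G6PDH. IC50 by non-linear regression.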

[2] = target: Serine--tRNA ligase (Staphylococcus aureus (strain NCTC 8325 / PS 47), UniProt P95689); assay: Inhibition of C-terminal His10-tagged Staphylococcus aureus seg50 SerRS expressed in Lemo21(DE3) using Ap4A as substrate in presence of serine by leuconostoc mesenteroides hexokinase/glucose 6-Phosphate dehydrogenase coupled UV-visible spectrophotometry; procedure, shortened: as §1
[3] = test system: Escherichia coli; assay: Antibacterial activity against Escherichia coli ATCC 25922 assessed as reduction in bacterial growth incubated for 18 to 20 hrs by broth microdilution assay; format: functional
[4] = test system: Staphylococcus aureus; assay: Antibacterial activity against Staphylococcus aureus ATCC 25923 assessed as reduction in bacterial growth incubated for 18 to 20 hrs by broth microdilution assay; format: functional
[5] = Selectivity index, ratio of IC50 for human N-terminal polyHis-tagged SerRS expressed in Escherichia coli BL21 (DE3) to IC50 for C-terminal His10-tagged Escherichia coli B ER2560 SerRS expressed in Lemo21(DE3)
[6] = target: T1, Serine--tRNA ligase; assay: Binding affinity to C-terminal His10-tagged Escherichia coli B ER2560 SerRS expressed in Lemo21(DE3) SerRS assessed as dissociation constant by isothermal titration calorimetry
[7] = target: Serine--tRNA ligase (Escherichia coli (strain K12)) (UniProt P0A8L1); assay: Binding affinity to C-terminal His10-tagged Escherichia coli B ER2560 SerRS expressed in Lemo21(DE3) SerRS assessed as binding stoichiometry at 2:1 ratio of compound to protein by isothermal titration calorimetry
Procedure, shortened: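 E. coli SerRS was purified by gel filtration and dialysed overnight at 4 °C into 20 mM Tris-HCl pH 7.5, 200 mM NaCl. Ligands were made up in the same buffer and all solutions degassed. ITC ran at 25 °C: 7 µM protein in the cell was titrated with 140 µM ligand by 2 µl then 26 × 10 µl injections (20 s each, 120 s apart). Stoichiometry N came from iterative isotherm fitting; runs were in triplicate.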

[8] = Selectivity index, ratio of IC50 for human N-terminal polyHis-tagged SerRS expressed in Escherichia coli BL21 (DE3) to IC50 for C-terminal His10-tagged Staphylococcus aureus seg50 SerRS expressed in Lemo21(DE3)
[9] = Solubility of the compound in HEPES buffer in presence of human N-terminal polyHis-tagged SerRS expressed in Escherichia coli BL21 (DE3) at 1000 uM; format: physicochemical
[10] = target: T1, Serine--tRNA ligase; assay: Binding affinity to C-terminal His10-tagged Escherichia coli B ER2560 SerRS expressed in Lemo21(DE3) SerRS assessed as affinity constant for second binding site by isothermal titration calorimetry
[11] = target: T1, Serine--tRNA ligase; assay: Binding affinity to C-terminal His10-tagged Escherichia coli B ER2560 SerRS expressed in Lemo21(DE3) SerRS assessed as affinity constant for first binding site by isothermal titration calorimetry

T1 sequence (P0A8L1 whole entry): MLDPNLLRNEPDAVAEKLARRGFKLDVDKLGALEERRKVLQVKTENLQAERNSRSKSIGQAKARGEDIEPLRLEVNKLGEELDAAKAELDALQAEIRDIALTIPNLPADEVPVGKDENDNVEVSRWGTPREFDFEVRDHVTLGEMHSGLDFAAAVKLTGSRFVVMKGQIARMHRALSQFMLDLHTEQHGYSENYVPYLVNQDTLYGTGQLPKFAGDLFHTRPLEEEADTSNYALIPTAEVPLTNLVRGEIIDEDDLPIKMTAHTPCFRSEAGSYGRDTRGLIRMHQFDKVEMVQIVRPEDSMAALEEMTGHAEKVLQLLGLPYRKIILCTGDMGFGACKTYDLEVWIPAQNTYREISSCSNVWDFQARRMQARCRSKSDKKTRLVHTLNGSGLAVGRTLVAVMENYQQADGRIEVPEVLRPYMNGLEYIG
Sequence of Serine--tRNA ligase (Escherichia coli (strain K12)) (P0A8L1 whole entry, looked up): as the sequence (P0A8L1 whole entry) above

Structure (SMILES)	MIC [3]	MIC [4]	also measured
CC1(C)O[C@@H]2[C@H](O1)[C@@H](CO)O[C@H]2n1cnc2c(N)nc(I)nc21			IC50 [1]: 285 µM; IC50 [2]: 231 µM
Nc1nc(-c2ccco2)nc2c1ncn2[C@@H]1O[C@H](COS(=O)(=O)NC(=O)[C@@H](N)CO)[C@@H](O)[C@H]1O	> 256 mg/L	> 256 mg/L	
Nc1nc(-c2ccccc2)nc2c1ncn2[C@@H]1O[C@H](COS(=O)(=O)NC(=O)[C@@H](N)CO)[C@@H](O)[C@H]1O	> 256 mg/L	> 256 mg/L	
Nc1nc(-c2cccnc2)nc2c1ncn2[C@@H]1O[C@H](COS(=O)(=O)NC(=O)[C@@H](N)CO)[C@@H](O)[C@H]1O	> 256 mg/L	> 256 mg/L	Kd [6]: 0.29 to 1.92 µM; Activity [7]: Active; Kd [10]: 1.92 µM; Kd [11]: 0.29 µM; solubility [9]: Insoluble

Further lines, with some results ahead:

MIC [3]	MIC [4]	Structure (SMILES)	also measured
> 256 mg/L	> 256 mg/L	Nc1nc(Cl)nc2c1ncn2[C@@H]1O[C@H](COS(=O)(=O)NC(=O)[C@@H](N)CO)[C@@H](O)[C@H]1O	
> 256 mg/L	> 256 mg/L	C/C=C/c1nc(N)c2ncn([C@@H]3O[C@H](COS(=O)(=O)NC(=O)[C@@H](N)CO)[C@@H](O)[C@H]3O)c2n1	
> 256 mg/L	> 256 mg/L	Nc1ncnc2c1ncn2[C@@H]1O[C@H](COS(=O)(=O)NC(=O)[C@@H](N)CO)[C@@H](O)[C@H]1O	Ratio IC50 [5]: 10; Kd [6]: 0.00127 µM; Activity [7]: Active; Ratio IC50 [8]: 10
> 256 mg/L	> 256 mg/L	Nc1nc(I)nc2c1ncn2[C@@H]1O[C@H](COS(=O)(=O)NC(=O)[C@@H](N)CO)[C@@H](O)[C@H]1O	
> 256 mg/L	> 256 mg/L	Nc1nc(-c2ccsc2)nc2c1ncn2[C@@H]1O[C@H](COS(=O)(=O)NC(=O)[C@@H](N)CO)[C@@H](O)[C@H]1O	solubility [9]: Insoluble
